The source made the active and inactive calls. The calls are words filed in the database; no cut-off is given here.
Columns and labels:
[1] = test system: SH-SY5Y; assay: Cytotoxicity against human SH-SY5Y cells assessed as reduction in cell viability incubated for 24 hrs by MUH reagent based spectrophotometric analysis; type: functional
[2] = test system: SH-SY5Y; assay: Cytotoxicity against human SH-SY5Y cells assessed as reduction in cell viability incubated for 48 hrs by MUH reagent based spectrophotometric analysis; type: functional
[3] = test system: SH-SY5Y; assay: Cytotoxicity against human SH-SY5Y cells assessed as reduction in cell viability incubated for 72 hrs by MUH reagent based spectrophotometric analysis; type: functional
Method in brief: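 SH-SY5Y in DMEM/10% FBS seeded 0.75 × 10⁴ cells/well, after 24 h treated with 0.1–100 μM for 24, 48 or 72 h. Washed, incubated with MUH 0.01 mg/mL in PBS 30 min at 37 °C in the dark; fluorescence ex 330/em 450 nm, normalized to untreated cells. IC50 by nonlinear regression, log(inhibitor) vs normalized response.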

[4] = target: Histone deacetylase 2 (Homo sapiens, UniProt Q92769); assay: Inhibition of human recombinant HDAC2 using aminoluciferin-conjugated histone 4 derived acetylated lysine peptide as substrate incubated for 30 mins by bio-luminogenic assay
[5] = target: T1, Protein deacetylase HDAC6 (Homo sapiens, UniProt Q9UBN7); assay: Inhibition of human recombinant HDAC6 using aminoluciferin-conjugated histone 4 derived acetylated lysine peptide as substrate incubated for 30 mins by bio-luminogenic assay
T1 sequence (Q9UBN7 whole entry): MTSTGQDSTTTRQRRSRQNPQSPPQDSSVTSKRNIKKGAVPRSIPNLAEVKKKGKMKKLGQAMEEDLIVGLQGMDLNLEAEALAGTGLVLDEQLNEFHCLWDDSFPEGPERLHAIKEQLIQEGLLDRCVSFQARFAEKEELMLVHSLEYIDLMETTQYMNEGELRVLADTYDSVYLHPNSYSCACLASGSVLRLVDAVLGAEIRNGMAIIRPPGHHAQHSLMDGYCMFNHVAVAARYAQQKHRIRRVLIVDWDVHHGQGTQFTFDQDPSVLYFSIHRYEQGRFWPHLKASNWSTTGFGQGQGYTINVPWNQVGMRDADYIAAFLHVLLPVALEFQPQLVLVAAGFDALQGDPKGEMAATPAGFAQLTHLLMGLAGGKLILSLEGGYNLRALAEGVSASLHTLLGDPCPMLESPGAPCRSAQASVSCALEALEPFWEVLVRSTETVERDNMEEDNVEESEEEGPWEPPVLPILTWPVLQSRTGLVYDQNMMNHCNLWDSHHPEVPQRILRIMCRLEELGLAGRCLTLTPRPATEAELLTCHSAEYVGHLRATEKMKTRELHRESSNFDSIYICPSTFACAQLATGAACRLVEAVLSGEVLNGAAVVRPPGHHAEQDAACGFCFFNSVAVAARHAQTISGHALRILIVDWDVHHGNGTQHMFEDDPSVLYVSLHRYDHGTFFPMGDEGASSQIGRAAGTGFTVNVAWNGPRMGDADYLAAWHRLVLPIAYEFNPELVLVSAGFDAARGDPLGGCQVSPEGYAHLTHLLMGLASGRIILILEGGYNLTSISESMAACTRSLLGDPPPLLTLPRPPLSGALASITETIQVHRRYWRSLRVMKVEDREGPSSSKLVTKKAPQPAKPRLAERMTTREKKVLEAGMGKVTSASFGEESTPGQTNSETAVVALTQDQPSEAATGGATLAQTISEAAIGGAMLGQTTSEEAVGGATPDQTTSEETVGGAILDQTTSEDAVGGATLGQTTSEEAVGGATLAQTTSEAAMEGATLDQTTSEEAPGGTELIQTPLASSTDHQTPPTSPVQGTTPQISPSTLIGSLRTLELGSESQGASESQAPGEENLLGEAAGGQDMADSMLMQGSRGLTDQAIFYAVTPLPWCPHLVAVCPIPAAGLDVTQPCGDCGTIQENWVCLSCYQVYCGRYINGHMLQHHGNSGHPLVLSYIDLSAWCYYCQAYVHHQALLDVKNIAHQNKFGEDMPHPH

[6] = target: Histone deacetylase (Homo sapiens) (UniProt Q13547+O15379+Q9UBN7+Q92769+Q9UQL6+Q8WUI4+Q9BY41+Q96DB2+P56524+Q9UKV0+Q969S8); assay: Inhibition of HDAC in human SH-SY5Y cells assessed as hyperacetylation of histone H2/H3 at 5 uM incubated for 6 hrs by western blot analysis; type: cell-based
Method in brief: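 SH-SY5Y seeded at 20 × 10⁴ cells/cm², after 48 h given 5 μM compound or vehicle for 6 h. Nuclei isolated, histones acid-extracted (0.4 N H2SO4, 4 °C 1 h), acetone-precipitated, run on 15% gel and blotted with anti-acetyl-lysine antibody, ECL detection; densitometry normalized to H1.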

[7] = test system: SH-SY5Y; assay: Induction of oxidative stress in human SH-SY5Y cells assessed as increase in ROS production at 2 uM incubated for 24 hrs by DCFH-DA staining based fluorescence analysis; type: functional, cell-based
Method in brief: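 SH-SY5Y plated 1 × 10⁴ cells/well, allowed 24 h to adhere, then given 2 μM compound or vehicle for 24 h. Cells PBS-washed and loaded with 10 μM DCFDA in DMEM for 30 min, washed again; fluorescence at ex 485/em 535 nm normalized to protein content (Lowry). n = 5; mean ± SD, triplicate.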

[8] = test system: SH-SY5Y; assay: Antioxidant activity in human SH-SY5Y cells assessed as protection against […]-induced oxidative stress at 2 uM pretreated for 24 hrs followed by incubation with […] for 30 mins by DCFH-DA staining based fluorescence analysis; type: functional, cell-based; conditions: time 24.5 hrs
Method in brief: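 SH-SY5Y seeded 1 × 10⁴ cells/well, adhered 24 h, exposed to 2 μM compound or vehicle for 24 h, then loaded with 10 μM DCFDA in DMEM for 30 min; stress induced afterwards with 100 μM TBH in PBS for 30 min. Fluorescence read at ex 485/em 535 nm, normalized to Lowry protein; n = 5, triplicate.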

[9] = test system: SH-SY5Y; assay: Induction of cell cycle arrest in human SH-SY5Y cells assessed as proportion of cells at sub-G1 phase at 10 uM incubated for 72 hrs by propidium iodide staining based flow cytometry (reference value: 5.56%)
[10] = test system: Neurosphere; assay: Neuroprotective activity against C57BL/6N mouse neurosphere assessed as increase in NPCs spontaneous differentiation by measuring Olig2-positive cells at 2.5 to 5 uM measured after 7 days by immunofluorescence analysis; type: functional, tissue-based; conditions: dose 2.5-5 µM, time 7.0 day
Method in brief: (§1)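 Thirty 7-day neurospheres plated on Matrigel-coated coverslips with 2.5 or 5 μM compound or DMSO, differentiated 7 days, fixed in 4% PFA, immunostained for Nestin, DCX, Olig2 or GFAP with Alexa 555 secondaries, DAPI counterstain. Intensity index = marker-positive intensity / total DAPI intensity; mean ± SD of 3 fields per condition.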

[11] = test system: Neurosphere; assay: Neuroprotective activity against C57BL/6N mouse neurosphere assessed as increase in NPCs spontaneous differentiation by measuring GFAP-positive cells at 2.5 to 5 uM measured after 7 days by immunofluorescence analysis; type: functional, tissue-based; conditions: dose 2.5-5 µM, time 7.0 day; method in brief: as §1

Sequence of Histone deacetylase 2 (Q92769 whole entry): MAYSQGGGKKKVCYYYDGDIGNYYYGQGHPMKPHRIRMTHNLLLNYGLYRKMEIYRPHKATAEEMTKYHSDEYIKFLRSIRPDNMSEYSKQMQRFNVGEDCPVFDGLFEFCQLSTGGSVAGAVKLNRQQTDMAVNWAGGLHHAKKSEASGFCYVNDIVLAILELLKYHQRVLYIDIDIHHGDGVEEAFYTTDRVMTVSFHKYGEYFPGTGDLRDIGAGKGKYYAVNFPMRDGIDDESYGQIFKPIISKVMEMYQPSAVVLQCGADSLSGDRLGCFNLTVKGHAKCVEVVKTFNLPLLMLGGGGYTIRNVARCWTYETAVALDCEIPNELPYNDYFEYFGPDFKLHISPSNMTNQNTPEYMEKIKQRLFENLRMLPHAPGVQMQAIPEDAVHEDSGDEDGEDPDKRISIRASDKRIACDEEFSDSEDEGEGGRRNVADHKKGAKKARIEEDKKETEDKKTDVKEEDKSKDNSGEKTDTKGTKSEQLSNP

SMILES	IC50 [1] [µM]	IC50 [2] [µM]	IC50 [3] [µM]	IC50 [4] [µM]	IC50 [5] [µM]	inhibition [6]	Activity [7]	Activity [8]	Activity [9] [%]	Activity [10]	Activity [11]
CC1=C(NCc2ccc(C(=O)Nc3ccccc3N)cc2)C(=O)c2ccccc2C1=O	1.56	0.78	0.62	2.1	3.76	Active	Active	inactive	42.32		
CC1=C(NCCCCNC(=O)CS)C(=O)c2ccccc2C1=O	> 100	> 100	> 100	25.2	30		inactive	inactive		inactive	inactive

From ChEMBL document CHEMBL5532752, “Integrating a quinone substructure into histone deacetylase inhibitors to cope with Alzheimer's disease and cancer” (RSC Med Chem, 2024)
